From ChEMBL document CHEMBL1152744, “Select pyrimidinones inhibit the propagation of the malarial parasite, Plasmodium falciparum” (Bioorg Med Chem, 2009) come the findings set out here.

The IC50 is the concentration at which inhibition is half-maximal. By GI50 is commonly meant the concentration that inhibits growth by half. One may read the inhibition as the relative decrease from the control value, in per cent.

The subject of series [1] is Plasmodium falciparum. Kind of series: Antimalarial activity against chloroquine-resistant Plasmodium falciparum Dd2 infected human erythrocytes after 72 hrs by [3H]hypoxanthine uptake. The series is classed as functional, organism-based. Put shortly: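 Asexual blood-stage P. falciparum Dd2 (chloroquine-resistant) in human erythrocytes, exposed to compound for 72 h, with [3H]hypoxanthine added for the last 24 h. Dose-response series were run, and IC50 was calculated by linear regression on the linear portions of plotted uptake values. Chloroquine was included as an internal control.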

The target of series [2] is Heat shock protein SSA1 (Saccharomyces cerevisiae) (UniProt P10591). The series is described as follows: Effect on yeast Hsp70 Ssa1 ATPase activity assessed as fold change in Kcat at 100 uM relative to control.
Series [3] deals with Plasmodium falciparum. The series is described as follows: Effect on Plasmodium falciparum Hsp70 ATPase activity assessed as fold change in Kcat at 100 uM relative to control. In short, it runs like this: (§1)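 Single-turnover ATPase assay measuring kCAT of recombinant P. falciparum Hsp70 (E. coli Rosetta 2, Ni-chelate then Q-Sepharose purified), yeast Ssa1, or human HSPA1A (E. coli-expressed, untagged or His6). Optional J-domain partners: Hlj1 1.1 μM; Ydj1 0.045 μM with Ssa1, 0.9 μM with Pf or human Hsp70. Compound at 100 μM final; activity expressed as a fraction of the DMSO-only reaction under the same conditions, set to 1.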

In series [4] the target is Heat shock 70 kDa protein 1A (Homo sapiens) (UniProt P0DMV8). The series is described as follows: Inhibition of human HSPA1A ATPase activity assessed as residual enzyme activity at 300 uM relative to control. In short, it runs like this:
(§2)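 Steady-state ATPase assay with P. falciparum Hsp70, yeast Ssa1 or human Hsp70. Compound at 300 μM final; activity standardized to an equal volume of DMSO, set to 1. Values are means of 6 independent experiments, ±SD where shown.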

In series [5] the target is Heat shock protein SSA1 (Saccharomyces cerevisiae S288c) (UniProt P10591). The series is described as follows: Effect on Saccharomyces cerevisiae Ssa1 ATPase activity assessed as fold change at 100 uM in Kcat relative to control. In short, it runs like this:
as §1

In series [6] the target is Heat shock 70 kDa protein 1A (Homo sapiens) (UniProt P0DMV8). Kind of series: Effect on human HSPA1A ATPase activity assessed as fold change in Kcat at 100 uM relative to control. Put shortly: as §1
Series [7] concerns the target Heat shock protein SSA1 (Saccharomyces cerevisiae S288c) (UniProt P10591). The series is described as follows: Inhibition of Saccharomyces cerevisiae Ssa1 ATPase activity assessed as residual enzyme activity at 300 uM relative to control. Put shortly:
as §2

Series [8] shares this target. The series is described as follows: Effect on Saccharomyces cerevisiae Ssa1 ATPase activity assessed as fold change in Kcat at 100 uM in presence of J-domain containing yeast HlJ1 co-chaperone relative to control. In short, it runs like this: as §1
A short description of series [9]: Cytotoxicity against human WI38 cells. The series is classed as cell-based, WI-38. Put shortly: (§3)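 GI50 measured in HepG2 hepatocellular carcinoma and WI-38 embryonic diploid lung cells, calculated relative to a DMSO (negative) control.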
Series [10] in a line: Cytotoxicity against human HepG2 cells. The series is classed as cell-based. Put shortly: as §3
Series [11] deals with Plasmodium falciparum. The series is described as follows: Effect on Plasmodium falciparum Hsp70 ATPase activity assessed as fold change in Kcat at 100 uM in presence of J-domain containing yeast HlJ1 co-chaperone relative to control. Put shortly:
as §1

Series [12] has as its target Heat shock 70 kDa protein 1A (Homo sapiens) (UniProt P0DMV8). The series is described as follows: Effect on human HSPA1A ATPase activity assessed as fold change in Kcat at 100 uM in presence of J-domain containing Hdj1 co-chaperone relative to control.
Series [13] shares this target. The series is described as follows: Effect on human HSPA1A ATPase activity assessed as fold change in Kcat at 100 uM presence of J-domain containing yeast Ydj1 co-chaperone relative to control. In short, it runs like this:
as §1

Series [14] has as its system Plasmodium falciparum. The series is described as follows: Antimalarial activity against chloroquine-resistant Plasmodium falciparum Dd2 infected human erythrocytes at 5 uM after 72 hrs as inhibition of [3H]hypoxanthine uptake. The series is classed as functional. Put shortly: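 Single-point screen of Dd2 asexual blood stages in human red cells at final concentrations of 1 μM and 5 μM, with 72 h drug exposure and [3H]hypoxanthine pulse over the final 24 h. Read-out was percent inhibition of label uptake. Compounds giving >50% inhibition at 5 μM were re-screened.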

Series [15] deals with Heat shock protein SSA1 (Saccharomyces cerevisiae S288c) (UniProt P10591). Kind of series: Effect on Saccharomyces cerevisiae Ssa1 ATPase activity assessed as fold change in Kcat at 100 uM in presence of J-domain containing yeast Ydj1 co-chaperone relative to control. Put shortly:
as §1

Series [16] has as its target Heat shock 70 kDa protein (Plasmodium falciparum) (UniProt P11144). The series is described as follows: Inhibition of Plasmodium falciparum Hsp70 ATPase activity assessed as residual enzyme activity at 300 uM relative to control. Put shortly: as §2
Series [17] concerns the target Heat shock 70 kDa protein 1A (Homo sapiens) (UniProt P0DMV8). The series is described as follows: Inhibition of human Hsp70 ATPase activity assessed as reduction of rate of ATP hydrolysis. On the set-up: scale not given: the % may be the effect or the level left.

Bounds are passed on as bounds.

Sequence of Heat shock protein SSA1 (Saccharomyces cerevisiae S288c) (P10591 whole entry): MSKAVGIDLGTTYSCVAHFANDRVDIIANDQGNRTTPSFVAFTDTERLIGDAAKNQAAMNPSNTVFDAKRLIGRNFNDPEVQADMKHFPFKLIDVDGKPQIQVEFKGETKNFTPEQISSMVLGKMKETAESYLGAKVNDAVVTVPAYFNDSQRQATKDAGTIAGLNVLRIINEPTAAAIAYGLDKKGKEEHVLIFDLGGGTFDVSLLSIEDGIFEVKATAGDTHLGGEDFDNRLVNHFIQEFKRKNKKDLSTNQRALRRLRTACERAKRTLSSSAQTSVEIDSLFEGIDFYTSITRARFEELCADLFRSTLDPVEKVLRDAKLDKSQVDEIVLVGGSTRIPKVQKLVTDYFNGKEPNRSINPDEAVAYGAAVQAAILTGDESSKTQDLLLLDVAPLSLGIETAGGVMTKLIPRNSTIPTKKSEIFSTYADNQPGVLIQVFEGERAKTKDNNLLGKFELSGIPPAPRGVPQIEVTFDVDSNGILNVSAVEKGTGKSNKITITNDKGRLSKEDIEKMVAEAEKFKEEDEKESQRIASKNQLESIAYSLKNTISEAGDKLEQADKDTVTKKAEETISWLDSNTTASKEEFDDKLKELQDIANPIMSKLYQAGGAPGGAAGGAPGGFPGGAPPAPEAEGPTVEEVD
Sequence of Heat shock 70 kDa protein 1A (Homo sapiens) (P0DMV8 2-641 limits assumed): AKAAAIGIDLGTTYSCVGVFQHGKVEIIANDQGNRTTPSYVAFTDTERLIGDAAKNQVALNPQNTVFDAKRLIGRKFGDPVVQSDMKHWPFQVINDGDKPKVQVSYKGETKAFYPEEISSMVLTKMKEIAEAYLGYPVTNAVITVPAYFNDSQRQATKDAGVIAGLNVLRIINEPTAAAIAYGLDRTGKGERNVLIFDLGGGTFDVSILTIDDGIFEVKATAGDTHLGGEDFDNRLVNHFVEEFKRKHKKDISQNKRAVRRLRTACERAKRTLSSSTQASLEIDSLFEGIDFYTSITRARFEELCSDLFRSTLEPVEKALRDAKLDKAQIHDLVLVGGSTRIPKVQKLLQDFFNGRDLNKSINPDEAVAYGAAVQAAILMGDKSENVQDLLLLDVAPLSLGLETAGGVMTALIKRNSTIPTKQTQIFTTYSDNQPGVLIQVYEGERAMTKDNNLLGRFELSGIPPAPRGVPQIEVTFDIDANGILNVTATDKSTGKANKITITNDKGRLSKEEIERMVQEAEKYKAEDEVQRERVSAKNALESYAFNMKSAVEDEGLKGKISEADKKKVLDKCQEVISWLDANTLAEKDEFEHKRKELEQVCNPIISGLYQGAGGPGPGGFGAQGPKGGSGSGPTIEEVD
Sequence of Heat shock 70 kDa protein (Plasmodium falciparum) (P11144 whole entry): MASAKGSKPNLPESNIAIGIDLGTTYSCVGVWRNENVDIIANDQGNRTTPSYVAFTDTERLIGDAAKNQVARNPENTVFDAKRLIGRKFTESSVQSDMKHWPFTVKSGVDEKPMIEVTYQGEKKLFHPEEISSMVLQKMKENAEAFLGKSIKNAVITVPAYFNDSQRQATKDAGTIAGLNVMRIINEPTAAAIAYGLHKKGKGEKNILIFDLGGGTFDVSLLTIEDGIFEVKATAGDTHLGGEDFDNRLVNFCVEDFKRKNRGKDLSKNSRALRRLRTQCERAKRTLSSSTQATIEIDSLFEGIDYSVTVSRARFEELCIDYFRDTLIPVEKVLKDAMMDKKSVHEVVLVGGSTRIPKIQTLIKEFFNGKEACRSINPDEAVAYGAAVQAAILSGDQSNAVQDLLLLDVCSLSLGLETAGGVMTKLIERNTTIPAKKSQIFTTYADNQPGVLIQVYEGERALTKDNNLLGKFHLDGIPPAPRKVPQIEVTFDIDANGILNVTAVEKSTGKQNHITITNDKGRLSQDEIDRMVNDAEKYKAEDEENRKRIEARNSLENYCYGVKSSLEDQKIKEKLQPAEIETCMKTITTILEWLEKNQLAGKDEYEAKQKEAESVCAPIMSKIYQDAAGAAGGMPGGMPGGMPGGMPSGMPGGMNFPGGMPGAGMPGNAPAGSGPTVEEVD

Turning to `CC1=C(C(=O)OCc2ccccc2)C(c2ccc([N+](=O)[O-])cc2)NC(=O)N1CCCC(=O)N(CCN1CCOCC1)C(C(=O)NC(C)(C)C)c1ccc(-c2ccccc2)cc1` (configuration not stated), the IC50 in the series on Plasmodium falciparum [1] came out at 800 nM. For the same compound, the fold change (FC) in series [2] worked out at 1.2; with Plasmodium falciparum [3], 2.2; in series [4], 0.82; in series [5] it was 1.2; in series [6], 2; in [7] it was 0.75. Further, the fold change (FC) in [8] was 1; with Plasmodium falciparum [11], 1.4; in series [12], 2.9; in series [13] it was -1.1; in series [15], -1.5; in series [16], 0.72. Also, the GI50 in series [9] and in [10] was more than 10000 nM each time. Moreover, the inhibition at 5 µM in the series with Plasmodium falciparum [14] was more than 50%.
With `CCCCN1C(=O)NC(c2ccc(OC)cc2)C(C(=O)OCc2ccccc2)=C1C` (configuration not stated), inhibition with Plasmodium falciparum [1] was half-maximal at 200 nM (IC50). Besides, the fold change (FC) came to 7.2 in the series on Plasmodium falciparum [3]; 0.8 in series [4]; 2.3 in series [5]; 4.5 in series [6]; 0.95 in [7]; 1 in series [8]. For the same compound, the fold change (FC) in the series with Plasmodium falciparum [11] is -1.1; in [12] it was 4.5; in series [13], 1.1; in series [15], -1.1; in [16], 0.92. The GI50 in series [9] and in series [10] was more than 10000 nM each time. The same compound registered an inhibition at 5 µM in the series on Plasmodium falciparum [14] of more than 50%.
As to `CC(=O)O[C@H]1C(=O)[C@@]2(C)[C@H]([C@H](OC(=O)c3ccccc3)[C@]3(O)C[C@H](OC(=O)[C@H](O)[C@@H](NC(=O)c4ccccc4)c4ccccc4)C(C)=C1C3(C)C)[C@]1(OC(C)=O)CO[C@@H]1C[C@@H]2O` [PACLITAXEL], the GI50 is 13.7 nM in [9] and 1 nM in series [10].
Compound `CCOC(=O)C1=C(C)N(CCCC(=O)NCCn2c(-c3ccccc3)cc(C(=O)OC)c2C)C(=O)NC1c1ccc([N+](=O)[O-])cc1` (configuration not stated) displayed an IC50 in the series with Plasmodium falciparum [1] of 30 nM. The fold change (FC) in series [2] was -1.3; in the series on Plasmodium falciparum [3], 3.7; in series [4] it was 0.8; in [5] it was -1.3; in series [6], 2; in [7], 0.89. Besides, the fold change (FC) in series [8] is -1.6; in the series on Plasmodium falciparum [11], 1.5; in [12] it was 4.3; in series [13], -1.2; in series [15], -1.6; in series [16], 1.02. For the same compound, the GI50 in series [9] and in series [10] was more than 10000 nM throughout. In the series on Plasmodium falciparum [14], this compound had an inhibition at 5 µM of more than 50%.
`COC(=O)c1cc(-c2ccccc2)n(CCNC(=O)CCCCCN2C(=O)NC(c3ccc(-c4ccccc4)cc3)C(C(=O)OCc3ccccc3)=C2C)c1C` (configuration not stated): the IC50 in the series on Plasmodium falciparum [1] is 50 nM. Also, the fold change (FC) is 2.7 with Plasmodium falciparum [3]; 0.72 in [4]; 13.3 in series [5]; 3.5 in [6]; 1.2 in series [7]; -6.5 in [8]. In addition, the fold change (FC) in the series on Plasmodium falciparum [11] was -1.1; in series [12] it was 5.3; in series [13], 1.5; in [15], -1.7; in series [16] it was 1.01. The Activity in [17] was found to be 30%. Moreover, the GI50 in series [9] and in series [10] was more than 10000 nM in each case. In addition, in the series with Plasmodium falciparum [14], the inhibition at 5 µM is more than 50%.
Compound `CCCCNC(=O)C(c1ccc(-c2ccccc2)cc1)N(CCN1CCOCC1)C(=O)CCCCCN1C(=O)NC(c2ccc([N+](=O)[O-])cc2)C(C(=O)OCc2ccccc2)=C1C` (configuration not stated) gave an IC50 in the series with Plasmodium falciparum [1] of 200 nM. For the same compound, the fold change (FC) in [2] is -1.6; with Plasmodium falciparum [3], 2.3; in series [4] it was 0.74; in series [5] it was -1.6; in [6], 1; in series [7], 1. Further, the fold change (FC) was -1.1 in series [8]; -1.3 in the series with Plasmodium falciparum [11]; 4.7 in series [12]; 1 in series [13]; -2.6 in series [15]; 0.73 in series [16]. The GI50 in series [9] and in series [10] was more than 10000 nM throughout. Also, in the series on Plasmodium falciparum [14], the inhibition at 5 µM was more than 50%.
`COC(=O)C1=C(Cc2ccccc2)NC(=O)NC1c1ccc2ccccc2c1` (configuration not stated) had an IC50 with Plasmodium falciparum [1] of 300 nM. The fold change (FC) in series [2] is 2; with Plasmodium falciparum [3] it was 1.4; in series [4] it was 0.7; in [5], 2; in series [6] it was 1.3; in [7] it was 1.2. Further, the fold change (FC) in [8] is -1.2; with Plasmodium falciparum [11] it was -1.2; in [12] it was 2.5; in series [13], -1.2; in series [15] it was -1.3; in [16], 1. Besides, the Activity in series [17] worked out at 30%. The GI50 in [9] and in series [10] was more than 10000 nM throughout. The compound further had an inhibition at 5 µM in the series with Plasmodium falciparum [14] of more than 50%.
Compound `CCOC(=O)C1=C(C)N(CCCCCC(=O)O)C(=O)NC1c1cccc([N+](=O)[O-])c1` (configuration not stated) displayed an IC50 in the series on Plasmodium falciparum [1] of 1600 nM. Besides, the fold change (FC) in series [2] amounted to 1.3; in the series with Plasmodium falciparum [3], 1.8; in [4], 0.85; in series [5], 1.3; in [6], 1.4; in series [7] it was 0.93. Moreover, the fold change (FC) in series [8] was 1; in the series on Plasmodium falciparum [11], -1.1; in [12] it was 1.1; in series [13], -1.3; in series [15], 1.1; in [16], 1.01. Besides, the GI50 in series [9] and in [10] was more than 10000 nM in each case. For the same compound, in the series with Plasmodium falciparum [14], the inhibition at 5 µM was more than 50%.
`CCOC(=O)C1=C(C)N(Cc2ccccc2)C(=O)NC1c1ccccc1OS(=O)(=O)c1ccccc1[N+](=O)[O-]` (configuration not stated): in the series with Plasmodium falciparum [1], inhibition was half-maximal at 100 nM (IC50). In addition, the fold change (FC) in series [2] was 2.1; in the series on Plasmodium falciparum [3] it was 6.5; in [4] it was 0.74; in series [5] it was 2.1; in series [6], 3.6; in series [7] it was 1.1. Moreover, the fold change (FC) is 1 in series [8]; 1.4 with Plasmodium falciparum [11]; 3.5 in series [12]; -1.2 in series [13]; -1.3 in series [15]; 0.99 in series [16]. Besides, the Activity in [17] turned out to be 30%. Besides, the GI50 in series [9] and in series [10] was more than 10000 nM in each case. In the series with Plasmodium falciparum [14], this compound returned an inhibition at 5 µM of more than 50%.
With `CCCCCCN(C(=O)CCCCCN1C(=O)NC(c2ccc(-c3ccccc3)cc2)C(C(=O)OCc2ccccc2)=C1C)C(C(=O)NCCCC)C1CCCCC1` (configuration not stated), in the series on Plasmodium falciparum [1], 1100 nM corresponded to half-maximal inhibition (IC50). Besides, the fold change (FC) in series [2] was -1.7; with Plasmodium falciparum [3], 2.9; in series [4], 0.95; in [5], -1.7; in series [6], 2.3; in series [7], 0.97. The fold change (FC) in [8] was 1.2; with Plasmodium falciparum [11], -1.5; in [12], 2.8; in [13], 1.1; in series [15] it was -1.3; in series [16], 0.74. Also, the GI50 in [9] and in series [10] was more than 10000 nM each time. The compound further showed an inhibition at 5 µM in the series on Plasmodium falciparum [14] of more than 50%.
